ChEMBL document CHEMBL5661979, “Pharmacological inhibition of BMK1 suppresses tumor growth through promyelocytic leukemia protein” (Cancer Cell, 2010)

What was measured:
[1] = biological target: T1, Dual specificity mitogen-activated protein kinase kinase 6 (Homo sapiens) (UniProt P52564); assay: Inhibition of MAP2K6 in human HeLa cells lysate at 2 uM pre incubated for 15 mins followed by ATP acyl phosphate probe addition and measured after 10 mins by LC-MS/MS analysis relative to control; format: subcellular; conditions: time 25.0 min
T1 sequence (whole entry): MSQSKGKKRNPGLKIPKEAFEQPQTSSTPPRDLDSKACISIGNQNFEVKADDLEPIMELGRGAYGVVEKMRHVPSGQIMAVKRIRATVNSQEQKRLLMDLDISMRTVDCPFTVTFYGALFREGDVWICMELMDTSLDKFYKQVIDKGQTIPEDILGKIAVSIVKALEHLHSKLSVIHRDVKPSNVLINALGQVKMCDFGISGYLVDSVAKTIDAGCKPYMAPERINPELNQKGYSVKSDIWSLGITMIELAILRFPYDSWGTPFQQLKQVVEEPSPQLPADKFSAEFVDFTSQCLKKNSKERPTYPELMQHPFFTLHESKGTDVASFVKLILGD

[2] = biological target: T2, Phosphatidylinositol 5-phosphate 4-kinase type-2 alpha (Homo sapiens) (UniProt P48426); assay: Inhibition of PIP5K2A in human HeLa cells lysate at 50 uM pre incubated for 15 mins followed by ATP acyl phosphate probe addition and measured after 10 mins by LC-MS/MS analysis relative to control; format: subcellular; conditions: time 25.0 min
T2 sequence (whole entry): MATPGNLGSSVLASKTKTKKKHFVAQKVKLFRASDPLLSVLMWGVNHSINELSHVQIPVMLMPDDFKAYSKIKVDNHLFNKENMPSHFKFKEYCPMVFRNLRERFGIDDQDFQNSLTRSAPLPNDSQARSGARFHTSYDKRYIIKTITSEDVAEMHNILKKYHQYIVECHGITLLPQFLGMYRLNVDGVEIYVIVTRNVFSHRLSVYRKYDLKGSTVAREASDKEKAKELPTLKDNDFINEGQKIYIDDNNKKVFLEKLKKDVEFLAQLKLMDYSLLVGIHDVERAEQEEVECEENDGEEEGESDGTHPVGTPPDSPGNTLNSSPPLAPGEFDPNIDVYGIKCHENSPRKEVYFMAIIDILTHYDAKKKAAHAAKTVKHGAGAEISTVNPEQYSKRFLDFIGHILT

[3] = biological target: Tyrosine-protein kinase ABL (Homo sapiens, UniProt P00519+P42684); assay: Inhibition of ABL1/2 in human HeLa cells lysate at 50 uM pre incubated for 15 mins followed by ATP acyl phosphate probe addition and measured after 10 mins by LC-MS/MS analysis relative to control; format: subcellular; conditions: time 25.0 min
How it was run: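 HeLa cell lysates (5 mg/mL total protein) were preincubated with inhibitor at 0, 0.8, 2, 10 or 50 μM for 15 min. ATP or ADP acylphosphate probe was then added (5 μM final) for 10 min, and reactions were stopped with urea. Up to four fragment ions per kinase probe-peptide were quantified by targeted MS. % inhibition was taken relative to untreated lysate. Run in duplicate.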

[4] = biological target: Phosphorylase b kinase gamma catalytic chain, liver/testis isoform (Homo sapiens, UniProt P15735); assay: Inhibition of PHKg2 in human HeLa cells lysate pre incubated for 15 mins followed by ATP acyl phosphate probe addition and measured after 10 mins by LC-MS/MS analysis; format: subcellular
[5] = biological target: Focal adhesion kinase 1 (Homo sapiens, UniProt Q05397); assay: Inhibition of FAK in human HeLa cells lysate pre incubated for 15 mins followed by ADP acyl phosphate probe addition and measured after 10 mins by LC-MS/MS analysis; format: subcellular
[6] = biological target: T3, EKC/KEOPS complex subunit TP53RK (Homo sapiens) (UniProt Q96S44); assay: Inhibition of PRPK in human HeLa cells lysate at 10 uM pre incubated for 15 mins followed by ATP acyl phosphate probe addition and measured after 10 mins by LC-MS/MS analysis relative to control; format: subcellular; conditions: time 25.0 min
T3 sequence (whole entry): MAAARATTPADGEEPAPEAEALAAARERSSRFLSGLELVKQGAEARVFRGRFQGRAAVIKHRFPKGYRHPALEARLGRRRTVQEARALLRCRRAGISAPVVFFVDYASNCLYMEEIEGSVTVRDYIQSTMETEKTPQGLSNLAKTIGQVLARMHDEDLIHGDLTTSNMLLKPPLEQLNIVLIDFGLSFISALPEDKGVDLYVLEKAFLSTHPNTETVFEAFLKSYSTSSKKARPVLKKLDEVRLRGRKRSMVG

[7] = Inhibition of KHS1/2 in human HeLa cells lysate at 50 uM pre incubated for 15 mins followed by ATP acyl phosphate probe addition and measured after 10 mins by LC-MS/MS analysis relative to control; conditions: 25 min, condition cancer
[8] = biological target: T4, Serine/threonine-protein kinase Chk1 (Homo sapiens) (UniProt O14757); assay: Inhibition of CHK1 in human HeLa cells lysate at 50 uM pre incubated for 15 mins followed by ATP acyl phosphate probe addition and measured after 10 mins by LC-MS/MS analysis relative to control; format: subcellular; conditions: time 25.0 min
T4 sequence (whole entry): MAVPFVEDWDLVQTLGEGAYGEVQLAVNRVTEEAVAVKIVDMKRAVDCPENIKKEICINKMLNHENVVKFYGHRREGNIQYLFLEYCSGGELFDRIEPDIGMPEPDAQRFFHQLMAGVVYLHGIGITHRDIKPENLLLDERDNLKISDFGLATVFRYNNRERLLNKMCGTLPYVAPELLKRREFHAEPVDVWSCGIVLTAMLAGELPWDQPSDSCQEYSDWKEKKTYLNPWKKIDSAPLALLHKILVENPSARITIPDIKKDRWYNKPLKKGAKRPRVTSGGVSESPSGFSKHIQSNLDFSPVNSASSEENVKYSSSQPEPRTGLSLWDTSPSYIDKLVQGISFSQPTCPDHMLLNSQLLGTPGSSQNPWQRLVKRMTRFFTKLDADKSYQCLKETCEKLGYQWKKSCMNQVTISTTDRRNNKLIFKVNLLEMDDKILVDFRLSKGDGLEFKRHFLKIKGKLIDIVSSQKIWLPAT

Focal adhesion kinase 1, sequence (Q05397 whole entry): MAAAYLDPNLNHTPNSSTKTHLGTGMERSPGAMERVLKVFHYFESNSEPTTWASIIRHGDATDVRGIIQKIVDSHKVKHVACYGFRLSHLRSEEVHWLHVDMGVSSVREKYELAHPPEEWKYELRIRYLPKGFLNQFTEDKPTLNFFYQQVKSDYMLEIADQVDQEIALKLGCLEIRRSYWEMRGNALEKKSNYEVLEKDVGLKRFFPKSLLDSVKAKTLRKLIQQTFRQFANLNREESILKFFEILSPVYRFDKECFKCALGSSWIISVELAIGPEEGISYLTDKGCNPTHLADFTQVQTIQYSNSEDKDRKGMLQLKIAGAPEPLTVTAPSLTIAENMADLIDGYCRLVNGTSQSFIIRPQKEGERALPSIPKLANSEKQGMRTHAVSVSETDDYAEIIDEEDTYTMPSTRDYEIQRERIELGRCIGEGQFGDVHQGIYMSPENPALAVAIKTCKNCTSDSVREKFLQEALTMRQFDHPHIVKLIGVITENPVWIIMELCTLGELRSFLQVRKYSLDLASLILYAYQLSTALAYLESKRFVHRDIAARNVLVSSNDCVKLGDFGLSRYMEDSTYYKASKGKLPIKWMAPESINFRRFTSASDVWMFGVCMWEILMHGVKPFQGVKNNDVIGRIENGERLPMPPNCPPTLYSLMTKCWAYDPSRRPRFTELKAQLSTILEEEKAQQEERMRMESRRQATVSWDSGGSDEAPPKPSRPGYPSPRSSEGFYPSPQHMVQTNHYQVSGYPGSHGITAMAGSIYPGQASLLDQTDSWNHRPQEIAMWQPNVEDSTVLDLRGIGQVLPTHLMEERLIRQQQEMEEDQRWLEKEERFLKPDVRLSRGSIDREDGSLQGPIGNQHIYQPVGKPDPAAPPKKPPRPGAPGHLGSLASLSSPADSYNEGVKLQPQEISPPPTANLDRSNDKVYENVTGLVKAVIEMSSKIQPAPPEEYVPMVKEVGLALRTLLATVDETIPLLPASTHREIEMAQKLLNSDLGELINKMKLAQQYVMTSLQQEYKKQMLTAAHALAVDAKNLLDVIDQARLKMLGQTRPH
Tyrosine-protein kinase ABL, sequence (P00519 whole entry, looked up, the tested form may be a part): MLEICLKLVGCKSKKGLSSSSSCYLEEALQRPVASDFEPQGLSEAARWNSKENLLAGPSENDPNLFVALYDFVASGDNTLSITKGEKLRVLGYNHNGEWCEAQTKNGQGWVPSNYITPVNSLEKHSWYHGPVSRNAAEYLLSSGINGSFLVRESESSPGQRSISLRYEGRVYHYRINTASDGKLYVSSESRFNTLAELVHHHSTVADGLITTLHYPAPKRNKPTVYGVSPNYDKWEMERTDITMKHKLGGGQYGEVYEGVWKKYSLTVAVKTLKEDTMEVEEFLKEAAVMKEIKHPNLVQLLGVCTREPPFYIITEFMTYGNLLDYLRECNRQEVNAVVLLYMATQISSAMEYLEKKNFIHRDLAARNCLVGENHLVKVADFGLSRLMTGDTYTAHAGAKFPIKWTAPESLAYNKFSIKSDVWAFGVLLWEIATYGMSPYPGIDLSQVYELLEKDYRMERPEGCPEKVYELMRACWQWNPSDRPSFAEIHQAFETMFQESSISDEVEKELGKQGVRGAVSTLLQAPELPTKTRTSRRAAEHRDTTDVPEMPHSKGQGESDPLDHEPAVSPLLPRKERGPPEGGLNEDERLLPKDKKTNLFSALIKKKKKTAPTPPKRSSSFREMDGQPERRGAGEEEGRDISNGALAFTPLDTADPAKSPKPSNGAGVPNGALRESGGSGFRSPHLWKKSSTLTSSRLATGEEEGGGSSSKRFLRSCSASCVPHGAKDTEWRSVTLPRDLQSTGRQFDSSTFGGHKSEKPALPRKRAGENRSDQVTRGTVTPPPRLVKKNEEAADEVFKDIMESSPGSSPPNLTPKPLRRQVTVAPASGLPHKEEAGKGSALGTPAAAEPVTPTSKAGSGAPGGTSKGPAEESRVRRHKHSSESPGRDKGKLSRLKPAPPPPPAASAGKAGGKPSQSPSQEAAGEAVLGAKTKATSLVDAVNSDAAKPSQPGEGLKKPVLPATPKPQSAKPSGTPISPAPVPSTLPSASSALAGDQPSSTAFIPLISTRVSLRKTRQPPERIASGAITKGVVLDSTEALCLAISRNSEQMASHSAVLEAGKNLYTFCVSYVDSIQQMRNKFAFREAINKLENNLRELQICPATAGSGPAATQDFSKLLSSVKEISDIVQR
Tyrosine-protein kinase ABL, sequence (P42684 whole entry, looked up, the tested form may be a part): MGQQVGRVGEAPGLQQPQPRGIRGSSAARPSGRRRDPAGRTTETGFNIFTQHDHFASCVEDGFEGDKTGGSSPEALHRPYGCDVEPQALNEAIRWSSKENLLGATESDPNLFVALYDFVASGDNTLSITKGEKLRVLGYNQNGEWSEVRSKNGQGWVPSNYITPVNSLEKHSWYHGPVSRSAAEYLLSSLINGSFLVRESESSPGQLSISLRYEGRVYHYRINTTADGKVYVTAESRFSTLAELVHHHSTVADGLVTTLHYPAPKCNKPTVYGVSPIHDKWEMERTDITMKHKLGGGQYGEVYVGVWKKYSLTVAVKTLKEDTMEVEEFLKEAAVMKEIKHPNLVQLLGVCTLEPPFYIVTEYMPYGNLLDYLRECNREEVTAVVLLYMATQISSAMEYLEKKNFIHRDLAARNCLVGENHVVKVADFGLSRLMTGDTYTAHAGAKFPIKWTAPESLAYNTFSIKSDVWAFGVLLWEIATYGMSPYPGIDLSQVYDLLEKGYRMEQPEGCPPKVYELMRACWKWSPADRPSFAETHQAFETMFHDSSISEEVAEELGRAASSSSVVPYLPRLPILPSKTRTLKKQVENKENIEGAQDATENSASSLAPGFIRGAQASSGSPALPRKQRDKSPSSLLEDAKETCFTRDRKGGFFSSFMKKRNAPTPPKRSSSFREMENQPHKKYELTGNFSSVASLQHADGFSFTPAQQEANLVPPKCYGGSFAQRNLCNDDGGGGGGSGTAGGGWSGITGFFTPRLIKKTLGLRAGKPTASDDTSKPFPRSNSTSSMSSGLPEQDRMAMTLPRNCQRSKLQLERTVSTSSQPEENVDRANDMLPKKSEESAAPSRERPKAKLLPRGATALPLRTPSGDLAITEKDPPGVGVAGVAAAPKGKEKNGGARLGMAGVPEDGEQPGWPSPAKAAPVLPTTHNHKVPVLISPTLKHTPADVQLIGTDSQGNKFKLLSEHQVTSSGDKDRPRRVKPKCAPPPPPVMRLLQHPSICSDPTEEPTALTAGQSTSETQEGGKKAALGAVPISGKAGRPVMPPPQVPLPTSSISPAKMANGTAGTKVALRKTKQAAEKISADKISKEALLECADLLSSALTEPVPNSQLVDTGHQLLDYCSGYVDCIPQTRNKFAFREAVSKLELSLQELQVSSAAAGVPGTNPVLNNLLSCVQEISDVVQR
Phosphorylase b kinase gamma catalytic chain, liver/testis isoform, sequence (P15735 whole entry, canonical isoform): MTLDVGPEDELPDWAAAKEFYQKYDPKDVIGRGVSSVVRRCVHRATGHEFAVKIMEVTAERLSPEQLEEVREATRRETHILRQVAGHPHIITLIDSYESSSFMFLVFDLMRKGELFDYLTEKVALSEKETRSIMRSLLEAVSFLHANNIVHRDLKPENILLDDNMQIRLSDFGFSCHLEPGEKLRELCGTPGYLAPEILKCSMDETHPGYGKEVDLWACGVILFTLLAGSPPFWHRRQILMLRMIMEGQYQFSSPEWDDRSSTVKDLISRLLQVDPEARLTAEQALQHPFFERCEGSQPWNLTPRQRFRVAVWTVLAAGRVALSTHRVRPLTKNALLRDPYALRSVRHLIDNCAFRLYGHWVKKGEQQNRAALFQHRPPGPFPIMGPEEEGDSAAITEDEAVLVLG

In the case of `CCOc1cc(N2CCC(O)CC2)ccc1Nc1ncc2c(n1)N(C)c1ccccc1C(=O)N2C`, the inhibition [1] is reported as -4%, the inhibition [2] is reported as 1% and the inhibition [3] is reported as 4.9%. The IC50 [4] was over 50 µM, the IC50 [5] was 39 µM and the inhibition [6] was -9.7%. It also gave an inhibition at 50 µM [7] of 2.5% and an inhibition [8] of -0.4%.
